Laboratory results published in ChEMBL document CHEMBL5329218, “Novel styryl-thiazole hybrids as potential anti-Alzheimer's agents” (RSC Med Chem, 2023).
The source made the active and inactive calls. No cut-off for these calls is given here.

Legend:
SH-SY5Y [1] = test: Antialzheimer activity against RA/BDNF-treated human SH-SY5Y cells assessed as cell viability at 12.5 to 100 ug/ml incubated for 24 hrs by MTT assay; assay type: functional, cell-based; settings: dose 12.5-100 µg/ml
Procedure, shortened: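 SH-SY5Y grown in DMEM:F12 with 10% FBS at 37 °C, 5% CO2. Differentiated with 10 µM retinoic acid to day 8 (3% FBS medium refreshed every 2 days), then 25 nM BDNF for 5 days. Compound exposure, then MTT for 3 h at 37 °C. Formazan dissolved in DMSO, absorbance at 570 nm. 1.0% Triton X-100 as control.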

SH-SY5Y [2] = test: Neuroprotective activity against amyloid beta 1-42-treated human SH-SY5Y cells assessed as decrease in beta-secretase activity measured per mg protein incubated for 30 mins by microplate reader analysis (reference value: 54.35 +/- 4.34 RFU); assay type: functional; settings: 0.5 h
[3] = Genotoxicity in human SH-SY5Y cells assessed as nuclear abnormalities by measuring total micronucleus at 100 ug/ml incubated for 24 hrs by Hoechst 33258 staining based fluorescent microscopy (reference value: 6); assay type: toxicity, cell-based; settings: dose 100 µg/ml
SH-SY5Y [4] = test: Neuroprotective activity against amyloid beta 1-42-treated human SH-SY5Y cells assessed as reduction in beta amyloid aggregation by Congo Red dye based analysis; assay type: functional, cell-based
Procedure, shortened: (§1)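 SH-SY5Y differentiated with RA then BDNF. Aβ1-42 pre-fibrillized at 20 µM in medium for 24 h, then 20 µM added with compounds for 24 h. Cells fixed in 4% paraformaldehyde at 4 °C for 30 min. Stained with 1 µM Congo red for 1 h in the dark, washed with PBS, dye extracted into DMSO, absorbance at 497 nm.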

Acetylcholinesterase = Acetylcholinesterase (Homo sapiens, UniProt P22303); test: Inhibition of AChE (unknown origin) using acetylthiocholine iodide as substrate prewarmed for 10 mins followed by substrate addition measured after 15 mins by DTNB assay
Chain of Acetylcholinesterase (P22303 whole entry): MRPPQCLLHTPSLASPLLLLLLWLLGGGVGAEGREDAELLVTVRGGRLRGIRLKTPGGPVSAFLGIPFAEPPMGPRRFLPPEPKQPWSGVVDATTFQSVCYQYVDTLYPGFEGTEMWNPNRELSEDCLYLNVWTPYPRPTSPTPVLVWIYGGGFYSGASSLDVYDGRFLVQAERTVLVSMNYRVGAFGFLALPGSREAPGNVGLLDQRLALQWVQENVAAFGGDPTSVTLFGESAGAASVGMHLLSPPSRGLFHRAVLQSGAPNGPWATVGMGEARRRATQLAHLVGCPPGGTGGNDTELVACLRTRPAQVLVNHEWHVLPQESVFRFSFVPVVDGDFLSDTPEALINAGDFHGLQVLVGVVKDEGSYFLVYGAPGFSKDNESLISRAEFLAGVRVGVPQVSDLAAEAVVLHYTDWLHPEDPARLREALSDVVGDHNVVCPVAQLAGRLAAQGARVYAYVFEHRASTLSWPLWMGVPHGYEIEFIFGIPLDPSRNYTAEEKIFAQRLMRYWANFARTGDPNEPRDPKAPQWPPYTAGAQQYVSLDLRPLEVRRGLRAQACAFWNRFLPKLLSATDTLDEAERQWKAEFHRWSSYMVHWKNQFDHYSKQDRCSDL
Procedure, shortened: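 Purified AChE at 0.005 unit per well in 50 mM Na2HPO4, pH 7.7. Test compound at 0.5 mM per well, read at 405 nm, then preincubated 10 min at 37 °C. Started with acetylthiocholine iodide and DTNB (each 0.5 mM per well). Absorbance at 405 nm after 15 min at 37 °C. Eserine reference, triplicate; % inhibition versus control, IC50 by kinetics fitting.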

[5] = Genotoxicity in human SH-SY5Y cells assessed as mean nuclear abnormalities measured per 1000 cells at 100 ug/ml incubated for 24 hrs by Hoechst 33258 staining based fluorescent microscopy (reference value: 0.016 +/- 0.007); assay type: toxicity, cell-based; settings: dose 100 µg/ml
SH-SY5Y [6] = test: Neuroprotective activity against amyloid beta 1-42-treated human SH-SY5Y cells assessed as decrease in AChE activity incubated for 30 mins by microplate reader analysis (reference value: 459.6 +/- 32.152 mU/ml); assay type: functional; settings: dose 0.5 mM
[7] = Genotoxicity in human SH-SY5Y cells assessed as nuclear abnormalities by measuring total notched mutations at 100 ug/ml incubated for 24 hrs by Hoechst 33258 staining based fluorescent microscopy (reference value: 5); assay type: toxicity, cell-based; settings: dose 100 µg/ml
SH-SY5Y [8] = test: Neuroprotective activity against amyloid beta 1-42-treated human SH-SY5Y cells assessed as increase in cell viability at 25 ug/ml incubated for 24 hrs by MTT assay relative to control; settings: dose 25 µg/ml
Beta-secretase 1 = Beta-secretase 1 (Homo sapiens, UniProt P56817); test: Inhibition of BACE1 (unknown origin) expressed in baculovirus expression system using Rh-EVNLDAEFKQuencher peptide substrate incubated for 90 mins by FRET assay
Chain of Beta-secretase 1 (P56817 whole entry): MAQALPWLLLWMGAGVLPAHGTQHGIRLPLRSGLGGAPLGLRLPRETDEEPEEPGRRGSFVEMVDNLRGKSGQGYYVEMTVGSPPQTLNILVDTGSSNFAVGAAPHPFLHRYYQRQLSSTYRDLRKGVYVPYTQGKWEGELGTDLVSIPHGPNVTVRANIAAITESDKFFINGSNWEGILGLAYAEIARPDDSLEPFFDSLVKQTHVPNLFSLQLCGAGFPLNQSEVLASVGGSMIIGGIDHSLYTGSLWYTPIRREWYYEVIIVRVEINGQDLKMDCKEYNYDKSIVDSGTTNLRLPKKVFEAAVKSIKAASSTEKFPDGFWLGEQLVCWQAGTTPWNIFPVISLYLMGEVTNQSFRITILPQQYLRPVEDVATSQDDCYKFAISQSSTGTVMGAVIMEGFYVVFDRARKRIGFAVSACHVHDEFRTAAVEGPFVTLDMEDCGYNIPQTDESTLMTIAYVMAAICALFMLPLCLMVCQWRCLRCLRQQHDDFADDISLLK

[9] = Genotoxicity in human SH-SY5Y cells assessed as nuclear abnormalities by measuring total lobbed nucleus at 100 ug/ml incubated for 24 hrs by Hoechst 33258 staining based fluorescent microscopy (reference value: 5); assay type: toxicity, cell-based; settings: dose 100 µg/ml
SH-SY5Y [10] = test: Neuroprotective activity against amyloid beta 1-42-treated human SH-SY5Y cells assessed as reduction in beta amyloid aggregation by Congo Red dye based analysis relative to control; assay type: functional; set-up: scale not given: the % may be the effect or the level left; procedure, shortened: as §1
SH-SY5Y [11] = test: Neuroprotective activity against amyloid beta 1-42-treated human SH-SY5Y cells assessed as increase in cell viability at 50 ug/ml incubated for 24 hrs by MTT assay relative to control; settings: dose 50 µg/ml

Structure (SMILES) | Activity (SH-SY5Y [1]) | Activity (SH-SY5Y [2]) [RFU] | Activity [3] | Activity (SH-SY5Y [4]) | IC50 (Acetylcholinesterase) [µM] | Activity [5] | Activity (SH-SY5Y [6]) [mU/ml] | Activity [7] | Activity (SH-SY5Y [8]) [%] | IC50 (Beta-secretase 1) [µM] | Activity [9] | Activity (SH-SY5Y [10]) [%] | Activity (SH-SY5Y [11]) [%]
Brc1ccc(-c2csc(/C=C/c3ccccc3)n2)cc1 | Active | 17.41 | 4 | Active | 229 | 0.017 | 375.6 | 9 | ~30 | 44.4 | 5 | – | –
COc1ccc(/C=C/c2nc(-c3ccc(OC)cc3)cs2)cc1 | Active | 14.13 | 6 | – | 197 | 0.017 | 397.6 | 5 | – | 78.2 | 6 | >80 | ~34
